These results are taken from publication PMC4431946 (Journal of the American Chemical Society, 2015).

As usually defined, the IC50 is the concentration that inhibits the measured activity by half. In general, kinact refers to the maximal first-order rate at which the target is inactivated. The term kinact/KI denotes the second-order rate constant of inactivation. In general, Kd refers to the constant that tells how readily two partners part at equilibrium. Low readings indicate tighter binding, high ones weaker binding.

The target in assay [1] is T1, rat nNOS (Rattus norvegicus, UniProt P29476). Put plainly: Irreversible inhibition kinetics. The class given is biochemical. Particulars: for time-dependent inactivation of nNOS: result in words.
In assay [2] the target is nNOS (Rattus norvegicus, UniProt P29476). The experiment in a line: LC/MS of amino acid metabolites after inactivation of nNOS by 1. The class given is biochemical. Particulars: 56 µM of 1, 37 °C, 3 h.
The target of assay [3] is T1, rat nNOS. Conditions: result in words; reported earlier; cited from earlier work.
Assay [4] has as its target T1, rat nNOS. The experiment in a line: Hemoglobin NO generation assay. The class given is biochemical.
Assay [5] has as its target ferric nNOS (Rattus norvegicus, UniProt P29476). Put plainly: Spectral titration of ferric nNOS-H4B. The class given is binding. In outline:
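Ferric full-length rat nNOS-H4B, 5 µM, in 50 mM HEPES pH 7.5 with 100 mM NaCl, titrated by 1–2 µL additions of test compound. Difference spectra recorded from 350–550 nm. Peak (~455 nm) minus trough (400 nm) absorbance plotted against ligand concentration.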

Assay [6] has as its target ferrous nNOS (Rattus norvegicus, UniProt P29476). The experiment in a line: Spectral titration of dithionite-reduced. The class given is binding. In a few lines:
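Full-length rat nNOS-H4B reduced with dithionite and desalted under anaerobic conditions in a glovebox. Degassed 50 mM HEPES pH 7.5 with 100 mM NaCl; compound stocks made in degassed buffer. Test compound added in 1–2 µL portions from 1, 5 and 20 mM stocks, totalling <2% of volume. Double-beam scans from 350–600 nm, repeated until stable. Peak (~455 nm) minus trough (410 nm) absorbance fitted with a quadratic function for apparent Ks.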

SMILES strings stand for the structures. Read-outs that look alike come from different tables or passages of the source.

Sequence of ferrous nNOS (P29476 whole entry): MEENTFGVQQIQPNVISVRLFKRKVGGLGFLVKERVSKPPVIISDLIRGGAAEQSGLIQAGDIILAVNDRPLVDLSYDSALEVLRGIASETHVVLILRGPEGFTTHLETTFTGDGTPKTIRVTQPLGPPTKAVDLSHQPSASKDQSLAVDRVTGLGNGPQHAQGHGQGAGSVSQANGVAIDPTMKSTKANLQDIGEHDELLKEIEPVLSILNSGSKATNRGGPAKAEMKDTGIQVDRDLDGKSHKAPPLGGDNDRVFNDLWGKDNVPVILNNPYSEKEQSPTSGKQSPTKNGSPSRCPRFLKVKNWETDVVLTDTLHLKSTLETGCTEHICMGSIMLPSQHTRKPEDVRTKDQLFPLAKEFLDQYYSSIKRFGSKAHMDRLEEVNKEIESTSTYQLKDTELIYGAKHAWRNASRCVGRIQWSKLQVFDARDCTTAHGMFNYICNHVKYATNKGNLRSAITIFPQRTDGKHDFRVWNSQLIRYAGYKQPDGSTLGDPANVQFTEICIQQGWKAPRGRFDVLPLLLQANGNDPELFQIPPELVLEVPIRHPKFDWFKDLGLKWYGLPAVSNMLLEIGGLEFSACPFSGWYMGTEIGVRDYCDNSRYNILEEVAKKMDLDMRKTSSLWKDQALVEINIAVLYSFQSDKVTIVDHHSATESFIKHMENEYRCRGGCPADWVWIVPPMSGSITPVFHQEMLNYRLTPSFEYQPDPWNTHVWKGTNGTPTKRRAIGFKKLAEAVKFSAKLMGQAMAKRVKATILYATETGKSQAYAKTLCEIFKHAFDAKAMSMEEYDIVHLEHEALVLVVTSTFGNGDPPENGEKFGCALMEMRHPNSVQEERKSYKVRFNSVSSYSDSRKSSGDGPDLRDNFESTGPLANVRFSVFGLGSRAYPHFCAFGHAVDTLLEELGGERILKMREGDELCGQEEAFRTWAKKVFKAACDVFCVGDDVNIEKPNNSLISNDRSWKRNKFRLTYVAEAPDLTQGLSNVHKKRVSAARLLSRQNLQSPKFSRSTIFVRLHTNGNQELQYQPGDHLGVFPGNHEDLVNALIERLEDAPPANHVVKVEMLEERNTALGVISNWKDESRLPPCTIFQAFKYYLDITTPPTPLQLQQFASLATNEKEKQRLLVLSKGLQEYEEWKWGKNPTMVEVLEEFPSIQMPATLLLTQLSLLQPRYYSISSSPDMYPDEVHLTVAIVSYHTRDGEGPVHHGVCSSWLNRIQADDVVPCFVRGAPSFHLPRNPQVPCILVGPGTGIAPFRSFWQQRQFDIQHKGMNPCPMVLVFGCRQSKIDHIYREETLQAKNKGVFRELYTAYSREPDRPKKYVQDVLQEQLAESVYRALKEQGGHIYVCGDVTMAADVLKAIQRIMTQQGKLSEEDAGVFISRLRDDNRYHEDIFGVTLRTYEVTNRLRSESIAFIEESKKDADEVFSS
Sequence of ferric nNOS (P29476 whole entry): as above

Consider `CSCC(=N)NCCC[C@H](N)C(=O)O` [compound 1, (S)-2-Amino-5-(2-(methylthio)acetimidamido)pentanoic acid], for which the “time-dependent inactivation of nNOS” value in assay [1] was “inactivator of nNOS”; in assay [3], “time-dependent irreversible inhibitor of nNOS”. The “amount of 2 produced from the inactivation of nNOS by 1” value in assay [2] is reported as “Approximately 0.53 µM”.

For the compound `C[S+]([O-])CC(=N)NCCC[C@H](N)C(=O)O` (stereo partly drawn) [compound 2, (2S)-2-Amino-5-(2-(methylsulfinyl)acetimidamido)pentanoic acid], in assay [4], the IC50 came to 461 ± 20 µM and the Ki is 53 ± 2.4 µM. Also, the “time-dependent inactivation of nNOS” value in assay [1] is “neither showed time-dependent inactivation”.

As for `CS(=O)(=O)CC(=N)NCCC[C@H](N)C(=O)O` [compound 3, (S)-2-Amino-5-(2-(methylsulfonyl)acetimidamido)pentanoic acid], in assay [4], the IC50 came out at 507 ± 49 µM and the Ki was 58.3 ± 5.6 µM. In addition, in assay [1], the “time-dependent inactivation of nNOS” value was “neither showed time-dependent inactivation”.

As for `N=C(C=O)NCCC[C@H](N)C(=O)O` [compound 4, (S)-2-Amino-5-(2-oxoacetimidamido)pentanoic acid], in assay [4], the midpoint of inhibition, the IC50, lay at 199 ± 7.1 µM and the Ki came out at 22.9 ± 0.82 µM. The “time-dependent inactivation of nNOS” value in assay [1] was “neither was a time-dependent inhibitor”.

In assay [4], `N=C(CO)NCCC[C@H](N)C(=O)O` [compound 5, (S)-2-Amino-5-(2-hydroxyacetimidamido)pentanoic acid] gave an IC50 of 13 ± 0.67 µM and a Ki of 1.5 ± 0.08 µM. Also, the “time-dependent inactivation of nNOS” value in assay [1] is “neither was a time-dependent inhibitor”.

Turning to `N=C(CS)NCCC[C@H](N)C(=O)O` [compound 6, (S)-2-Amino-5-(2-mercaptoacetimidamido)pentanoic acid], in assay [4], the IC50 was 3.64 ± 0.15 µM and the Ki worked out at 0.42 ± 0.017 µM. Also, in assay [1], the Ki was 2.9 ± 0.2 µM; the kinact is 0.000767 s⁻¹; the kinact/KI was 267 M⁻¹ s⁻¹; the “time-dependent inactivation of nNOS” value was “time- and concentration-dependent inactivator”. For the same compound, the “inactivation rate (kinact) relative to 1” value in assay [1] (6 versus 1) is given as “about half the inactivation rate”. Binding in assay [5] was put at a Kd of 1.8 ± 0.1 µM. The “heme ligand type from difference spectra” value in assay [5] (ferric nNOS-H4B) is reported as “type-II ligand”. Besides, the Kd in assay [6] is 1.6 ± 0.3 µM. Moreover, the “heme ligand type from difference spectra” value in assay [6] (dithionite-reduced nNOS-H4B) was “still a type-II ligand”.
